Data published in the RNAGym collection of RNA variant scans (doi:10.1126/science.aae0568).
Variants at the floor of the assay were thinned out.

B1: tRNA (parent)
chain: GUUCCGUUGGCGUAAUGGUAACGCGUCUCCCUCCUAAGGAGAAGACUGCGGGUUCGAGUCCCGUACGGAACG

Variants of: B1
Test: yeast fitness relative to wild type (ratio to wild type); higher = fitter; tRNA-Arg(CCU), competitive growth, 37 C, YPD
How it was run: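 Start and end populations of a pooled competition were compared by 100-nucleotide paired-end sequencing of gene amplicons. The Saccharomyces cerevisiae strains carried tRNA-Arg(CCU) gene variants at the native genomic locus, synthesised with a 3% per-site mutation rate at 69 sites, and competed in YPD at 37°C for 24 hours in six parallel replicates. Darwinian fitness relative to wild type was based on the change in genotype frequencies. Genotypes required ≥ 100 starting reads, and estimates < 0.5 were set to 0.5.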

**Q.** For GUUCAGUUGGCGUAAUCGUAACGCGUCUCCCUCCUAAGGAGAAGACUGUGGGUUCGCGUCCCGUACGGAACG, which yeast fitness is on record?
**A.** The yeast fitness was ≤ 0.5.

**Q.** For GUUCAGUUGGCGUAAUCCUAACGCGUCUCCCUCCUAAGGAGAAGACUGCGGGUUCGAGUCCCGUACGGAACG, which yeast fitness is on record?
**A.** The yeast fitness was 0.579.

**Q.** Which yeast fitness does the source give for GUUCAGUUGGCGUAAUCCUAACGCGUCUCCCUCCUAAGGAGAAGACUGCGGGUUCGAGUUCCGUACGGAACG here?
**A.** Its yeast fitness is ≤ 0.5.

**Q.** Which yeast fitness does the source give for GUUCAGUUGGCGUAAUCCUAACGCGUCUCCCUCCUAAGGAGAAGACUGCGGGUUCGAGUCGCGUACGGAACG here?
**A.** The yeast fitness was ≤ 0.5.

**Q.** Which yeast fitness does the source give for GUUCAGUUGGCGUAAUCGUAACGCAUCUCCCUCCUAAGGAGAAGACUGCGGGUUCGAGUCCCGUACGGAACG here?
**A.** The yeast fitness was ≤ 0.5.

**Q.** Which yeast fitness does the source give for GUUCAGUUGGCGUAAUCGUAACGCGUCUCCCUCCUAAGGAGAAAACUGCGGGUUCGAGUCUCGUACGGAACG here?
**A.** The yeast fitness was ≤ 0.5.

**Q.** With GUUCAGUUGGCGUAAUCGUAACGCGUCUCCCUCCUAAGGAGAAGACUGCGGGUUCGACUCCCGUACGGAACG as the variant, how does the yeast fitness read?
**A.** Its yeast fitness is ≤ 0.5.

**Q.** Which yeast fitness does the source give for GUUCAGUUGGCGUAAUCGUAACGCGUCCCCCUCCUAAGGAGAAGACUGCGGGUUCGAGUCCCGUACGGAACG here?
**A.** Its yeast fitness is ≤ 0.5.

**Q.** For GUUCAGUUGGCGUAAUGAUAACGCGUCUCCCUCCUAAGGAGAAGACUGCGGGUUCGAGUCCCGUACGGUACG, which yeast fitness is on record?
**A.** Its yeast fitness is ≤ 0.5.

**Q.** Which yeast fitness does the source give for GUUCAGUUGGCGUAAUGAUAACGCGUCUCUCUCCUAAGGAGAAGACUCCGGGUUCGAGUCCCGUACGGAACG here?
**A.** The yeast fitness was ≤ 0.5.

**Q.** With GUUCAGUUGGCGUAAUGAUAACGCGUCUCUCUCCUAAGGAGAAGACUCCGGGUUCGAGUCCCGUACGCAACG as the variant, how does the yeast fitness read?
**A.** The yeast fitness was 0.54.

**Q.** For GUUCAGUUGGCGUAAUGAUAACGCGUCUCCCUCCUAAGGAGAAGACUGCGGGUUCGAGUCGCGCACGGAACG, which yeast fitness is on record?
**A.** Its yeast fitness is ≤ 0.5.

**Q.** Which yeast fitness does the source give for GUUCAGUUGGCGUAAUGAUAACGCAUCUCCUUCCUAAGGAGAAGACUGCGGGUUCGAGUCCCGUACGGAACG here?
**A.** Its yeast fitness is ≤ 0.5.

**Q.** For GUUCAGUUGGCGUAAUGAUAACGCAUCUCCUUCCUAAGGAGAAGACUGCGGGUUCGAGUCUCGUACGGAACG, which yeast fitness is on record?
**A.** The yeast fitness was 0.562.

**Q.** With GUUCAGUUGGCGUAAUGCUAACGCGUCUCCCUCCUAAGGAGAAGACUGCGGGUUCGAGUCCCGUACGGAACG as the variant, how does the yeast fitness read?
**A.** Its yeast fitness is 0.569.

**Q.** With GUUCAGUUGGCGUAAUGCUAACGCGUCUCCCUCCUAAGGAGAAGACUGCCGGUUCGAGUGCCGUACGGAGCG as the variant, how does the yeast fitness read?
**A.** Its yeast fitness is ≤ 0.5.

**Q.** For GUUCAGUUGGCGUAAUGCUAACGCGUCUCCCUCCUAAGGAGAAGACUGCGGGUUCGAGUCCCGUACCGAACG, which yeast fitness is on record?
**A.** Its yeast fitness is 0.561.

**Q.** Which yeast fitness does the source give for GUUCAGUUGGCGUAAUGGUAACACGUCUCCCUCCUAAGGAGAAGACUGCGGGUUCGAGUCCCGUACGGAACG here?
**A.** Its yeast fitness is 0.753.

**Q.** Which yeast fitness does the source give for GUUCAGUUGGCGUAAUGGUAACAUGUCUCCCUCCUAAGGAGAAGACUGCGGGUUCGAGUCCCGUACGGAACG here?
**A.** The yeast fitness was 0.561.

**Q.** For GUUCAGUUGGCGUAAUGGUAACAUGUCUCCCUCCUAAGGAGAAGACAGCGGGUUCGAGUCCCGUACGGAACG, which yeast fitness is on record?
**A.** Its yeast fitness is ≤ 0.5.

**Q.** For GUUCAGUUGGCGUAAUGGUAACACGUCUCCCUCCUAAGGAGAAGAUUGCCGGUUCGAGUCACGUACGGACCG, which yeast fitness is on record?
**A.** The yeast fitness was ≤ 0.5.

**Q.** Which yeast fitness does the source give for GUUCAGUUGGCGUAAUGGUAACCCGUCUCCCUCCUAAGGAGAAGACUGCGGGUUCGAGUCCCGUACGGAACG here?
**A.** Its yeast fitness is 0.723.

**Q.** Which yeast fitness does the source give for GUUCAGUUGGCGUAAUGGUAACCCGUCUCCCUCCUAAGGAGAAGACUCCGGGUUCGAGUCACGUACGGAACG here?
**A.** The yeast fitness was ≤ 0.5.

**Q.** With GUUCAGUUGGCGUAAUGGUAACGCAUCUCCCUCCUAAGGAGAAGACUGCGGGUUCGAGUCCCGUACGGAACG as the variant, how does the yeast fitness read?
**A.** Its yeast fitness is 1.03.

**Q.** With GUUCAGUUGGCGUAAUGGUAACGCAUCUCCCUACUAAGGUGAAGACUGCGGGUUCGAGUCCCGUACGGUACG as the variant, how does the yeast fitness read?
**A.** Its yeast fitness is ≤ 0.5.

**Q.** Which yeast fitness does the source give for GUUCAGUUGGCGUAAUGGUAACGCAUCUCCCUCCUAAGGAGAAGACUGCGGGUUCGACUCCCGUAUGGAACG here?
**A.** The yeast fitness was ≤ 0.5.

**Q.** With GUUCAGUUGGCGUAAUGGUAACGCAUCCCCUUCCUAAGGCGGAGACUGCGGGUUCGAGUCCCGUACGGCACG as the variant, how does the yeast fitness read?
**A.** The yeast fitness was ≤ 0.5.

**Q.** Which yeast fitness does the source give for GUUCAGUUGGCGUAAUGGUAACGCCUCUCCCUCCUAAGGAGAAGACUGCGGGUUCGAGUCCCGUACGGAACG here?
**A.** The yeast fitness was 0.86.

**Q.** With GUUCAGUUGGCGUAAUGGUAACGCCUCUCCCUCCUAAGGAGAAGACUGCGGGUUCGCGUCCCGUACAGUACG as the variant, how does the yeast fitness read?
**A.** The yeast fitness was 0.525.

**Q.** With GUUCAGUUGGCGUAAUGGUAACGCCUCUCUCUCCUAAGGAGAAGACUGCGGGUUCGAGUCCCGUACGGAACG as the variant, how does the yeast fitness read?
**A.** Its yeast fitness is 0.576.

**Q.** Which yeast fitness does the source give for GUUCAGUUGGCGUAAUGGUAACGCGUCUCCCUCCUAAAGAGAAGACUGUGGGUUCGAGUCCCGUACGGAACG here?
**A.** The yeast fitness was 0.57.

**Q.** For GUUCAGUUGGCGUAAUGGUAACGCGUCUCCCUCCUAAAGAGAAGACUGCGGGUUCGAGUCCUGUACGGAACG, which yeast fitness is on record?
**A.** The yeast fitness was 0.639.

**Q.** For GUUCAGUUGGCGUAAUGGUAACGCGUCUCCCUCCUAACGAGGAGACUGCGGGUUCGAGUCCCGUACGGAACG, which yeast fitness is on record?
**A.** The yeast fitness was 0.582.

**Q.** Which yeast fitness does the source give for GUUCAGUUGGCGUAAUGGUAACGCGUCUCCCUCCUAACGAGAAGACUGCGAGUUCGAAUCCCGUACGGAACG here?
**A.** Its yeast fitness is 0.506.

**Q.** For GUUCAGUUGGCGUAAUGGUAACGCGUCUCCCUCCUAAGAAGAAGACUGUGGGUUCCAGUCCCGUACGGAACG, which yeast fitness is on record?
**A.** The yeast fitness was ≤ 0.5.

**Q.** With GUUCAGUUGGCGUAAUGGUAACGCGUCUCCCUCCUAAGAAGAAGACUGUGGGUUCGAGUCCCGUACAGAACG as the variant, how does the yeast fitness read?
**A.** The yeast fitness was ≤ 0.5.

**Q.** With GUUCAGUUGGCGUAAUGGUAACGCGUCUCCCUCCUAAGAAGAAGACUGCGGGUUCCAGUCCCGUACGGAACG as the variant, how does the yeast fitness read?
**A.** Its yeast fitness is ≤ 0.5.

**Q.** Which yeast fitness does the source give for GUUCAGUUGGCGUAAUGGUAACGCGUCUCCCUCCUAAGAAGAAGACUGCGGGUUCGAGACCCGUACGGAACG here?
**A.** Its yeast fitness is ≤ 0.5.
